bovine MsrA act: activates bovine MsrA enzyme | 360,000 compounds, 0.3% hits | activation, % at 10.6 µM | purified bovine MsrA, absorbance read-out; in the data active = activation above about 7.5%
NR1D1 modulator: modulators of human Rev-erb alpha DNA binding. P20393. Rev-erbα–FITC-DNA binding, fluorescence polarization, 90 min. activity, % at 10 µM. 370,000 compounds, 0.79% hits. AID 1259318;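 active = activity above about 14%, limit read from the data; passing the limit was not always enough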
sPLA2-III inh: Inhibits HGIII-sPLA2 liposome hydrolysis, primary screen | 370,000 compounds, 0.56% hits | Q9NZ20 | QFRET BODIPY PC-A2 liposome hydrolysis, fluorescence | inhibition, % at 12.2 µM;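 active = inhibition above mean plus 3 SD of compounds lying within the high and low control bounds, cut at about 19% in these data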
ARFGAP1 inhibitor: rat ARFGAP1 inhibition | Q62848 | Arfgap1-stimulated ARF1 GTP hydrolysis, GDP FP detection | inhibition, % at 16.5 µM | 360,000 compounds, 0.26% hits;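 active = inhibition above a per-plate limit, mean inhibition of low control wells plus 3 SD, cut at about 25% in these data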
Target sequence (Q62848 1-136 limits assumed): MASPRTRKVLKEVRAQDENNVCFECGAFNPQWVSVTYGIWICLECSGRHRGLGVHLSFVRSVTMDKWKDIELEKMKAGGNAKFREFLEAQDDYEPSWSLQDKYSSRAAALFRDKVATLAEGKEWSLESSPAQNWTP
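material = rat Arfgap1 catalytic domain, aa 1-136 | also added = human ARF1(Δ1-17)-GTP substrate | compound dosing = one concentration, 16.5 µM, DMSO 1.26% | times = GTP hydrolysis reaction 2 h at 25 °C | measured by = FP, GDP Alexa 633 tracer displaced from anti-GDP antibody, 620/688 nm | evaluation = percent inhibition of Arfgap1-stimulated GTP hydrolysis | replication = single well per compound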
MsrA inh: bovine MsrA inhibition; purified bovine MsrA, absorbance read-out; inhibition, % at 15.5 µM; 360,000 compounds, 0.75% hits; AID 651718; in the data active = inhibition above about 4.5%
ASAP1 inh: inhibitors of human ASAP1 ArfGAP activity | AID 624377 | 360,000 compounds, 0.19% hits | ASAP1-stimulated ARF1 GTP hydrolysis, GDP FP detection | inhibition, % at 16.5 µM | Q9ULH1; in the data active = inhibition above about 25%
Target sequence (Q9ULH1 325-724 limits assumed): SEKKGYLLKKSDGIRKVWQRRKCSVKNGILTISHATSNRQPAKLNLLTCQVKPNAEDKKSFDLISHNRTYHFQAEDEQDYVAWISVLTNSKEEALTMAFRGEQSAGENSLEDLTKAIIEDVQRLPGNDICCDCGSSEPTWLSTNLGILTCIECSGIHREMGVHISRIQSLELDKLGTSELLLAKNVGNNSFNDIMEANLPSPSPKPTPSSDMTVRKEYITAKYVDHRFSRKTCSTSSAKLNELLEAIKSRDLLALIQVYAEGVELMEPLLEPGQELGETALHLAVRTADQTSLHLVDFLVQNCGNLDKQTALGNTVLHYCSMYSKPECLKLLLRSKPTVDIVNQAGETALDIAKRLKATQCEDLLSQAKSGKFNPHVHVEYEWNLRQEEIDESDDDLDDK
sPLA2 confirm: human GIII-sPLA2 inhibition, confirmation | recombinant hGIII-sPLA2, BODIPY PC-A2 QFRET fluorescence | inhibition, % at 12.2 µM | 2,000 compounds, 34% hits | shares compounds with sPLA2-III inh;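 active = mean inhibition across triplicates above the hit cutoff set in the earlier primary screen, cut at about 19% in these data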
BODIPY interf: optically interferes with 535nm fluorescence in sPLA2 counter-screen; shares compounds with sPLA2-III inh; BODIPY FL product fluorescence interference, QFRET; inhibition, % at 12.2 µM; 2,000 compounds, 8.5% hits;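 active = average inhibition above the solvent-only control mean plus 3 SD, cut at about 6% in these data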
535nm interf DR: interferes with 535nm fluorescence in dose response counter-screen; 240 tested, under 10 active; BODIPY FL product fluorescence interference, cell-free; shares compounds with sPLA2-III inh; AID 743455; IC50, µM;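 active = IC50 at or below 10 µM; inactive = IC50 above 10 µM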
NR1D1 mod conf: Rev-erb alpha (human) modulation, hit confirmation; shares compounds with NR1D1 modulator; Rev-erb alpha FITC-DNA binding, fluorescence polarization, 90 min; activation, % at 25 µM; 3,000 compounds, 61% hits; AID 1259319;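 active = activation at or above a set limit, or at least 3 SD above the negative control mean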
RORg DNA counter: affects RORgamma DNA binding in a Rev-erb alpha counter-screen; shares compounds with NR1D1 modulator; IC50, µM; purified RORgamma protein-FITC-DNA binding, fluorescence polarization; 910 compounds, 8% hits; AID 1259320;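 active = Compounds whose fitted half-maximal concentration for disrupting protein-DNA binding is below 10 micromolar; the record names Rev-erb in its text, so the target is in doubt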
Of the large screens only hits and unclear results are named; the others gave an inactive call (follow-up assays come after a bar, where shown); ! = a repeat was not active. Rows were chosen to be rich in hits. Some 2.7% of all compounds tested hit in one or more screens of this group.

Cc1cccc(C(C)c2cnc[nH]2)c1C (configuration not stated)	none (no result: bovine MsrA act, ARFGAP1 inhibitor, MsrA inh, ASAP1 inh)
CCCOC(=O)c1ccc(-[n+]2c(-c3ccccc3)cc(-c3ccccc3)cc2-c2ccccc2)cc1	sPLA2-III inh 26.3 | sPLA2 confirm inactive | BODIPY interf inactive
CCCCCn1c(=O)c(C(=O)Nc2cnccn2)c(O)c2ccccc21	none
COc1ccccc1CCNC1CCCC(C)C1 (configuration not stated)	sPLA2-III inh 22.9 | sPLA2 confirm inactive | BODIPY interf inactive
O=C(O)CCl	none (no result: bovine MsrA act)
CCCCn1c(=O)c(C(=O)Nc2ccccc2S(N)(=O)=O)c(O)c2ccccc21	none
O=C(NC(CCC(O)CO)P(=O)(Oc1ccccc1)Oc1ccccc1)OCc1ccccc1 (configuration not stated)	none (no result: bovine MsrA act, ARFGAP1 inhibitor, MsrA inh, ASAP1 inh)
CN(C)c1ccc(/C=C/[N+](=O)[O-])cc1	sPLA2-III inh 23.2 | sPLA2 confirm inactive | BODIPY interf inactive
O=C(c1ccccc1)N1Cc2cc(Br)ccc2-n2nncc2C1	none (no result: bovine MsrA act)
Cc1ccc(N=CN(C)C=Nc2ccc(C)cc2C)c(C)c1	none (no result: bovine MsrA act, sPLA2-III inh, ARFGAP1 inhibitor, MsrA inh, ASAP1 inh)
CCC(C)N1C(=O)/C(=C\c2ccc(N3CCCCCC3)cc2)C(=O)NC1=S (configuration not stated)	none
CCN1C(=O)C(=Cc2ccc(N3CCOCC3)o2)C(=O)N(CC)C1=S	none
CCC(C)N1C(=O)/C(=C\c2cc3c4c(c2)CCCN4CCC3)C(=O)NC1=S (configuration not stated)	sPLA2-III inh 21.6 | sPLA2 confirm 32.8 | BODIPY interf inactive | 535nm interf DR inactive
CCCC(=O)N1c2ccc(Cl)cc2C(c2ccccc2)=NCC1C(=O)NC(C)(C)C (configuration not stated)	none (no result: bovine MsrA act, ARFGAP1 inhibitor, MsrA inh, ASAP1 inh)
CCCCCCCn1c(=O)c(C(=O)Nc2cnccn2)c(O)c2ccccc21	NR1D1 modulator 47.9 | NR1D1 mod conf 43.1 | RORg DNA counter inactive
NNCc1ccccc1	sPLA2-III inh 20.0! | sPLA2 confirm inactive | BODIPY interf inactive
COc1ccccc1Sc1ccccc1CC(C)N (configuration not stated)	none
COC(=O)C1=C(c2ccc(F)cc2F)C[C@@H]2CC[C@H]1N2C(=O)NCCO	none
Cc1cc(N2CCNC[C@H]2C)ccc1N1CC[C@H](O)C1	none (no result: bovine MsrA act)
COc1cc(CC(C)N)c(OC)cc1I (configuration not stated)	sPLA2-III inh 23.6! | sPLA2 confirm inactive | BODIPY interf inactive
CCCCCCn1c(O)c(C=Nc2ccccc2N2CCOCC2)c(=O)[nH]c1=S	NR1D1 modulator 53.5 | NR1D1 mod conf inactive
CCCCn1c(O)c(/C=N/N2CCOCC2)c(=O)[nH]c1=S	none
CCCCCn1c(=O)c(C(=O)Nc2ccccc2S(N)(=O)=O)c(O)c2ccccc21	NR1D1 modulator 42.9 | NR1D1 mod conf inactive
O=S(=O)(c1ccc(Cl)cc1)N1Cc2ccc(Br)cc2-n2nncc2C1	none (no result: bovine MsrA act)
Cc1cccc(N=Nc2ccc(N(C)C)cc2)c1	sPLA2-III inh 19.5 | sPLA2 confirm 27.3 | BODIPY interf inactive
O=c1[nH]c(O)c(N=Nc2cc([N+](=O)[O-])ccc2O)c(=O)[nH]1	NR1D1 modulator 19.8 | NR1D1 mod conf inactive
Nc1cncc(C(=O)O)c1	sPLA2-III inh 20.8! | sPLA2 confirm inactive | BODIPY interf inactive
O=C(O)c1ccc(N=Cc2c(O)n(Cc3ccc(F)cc3)c(=O)[nH]c2=O)cc1	none
N#Cc1ccccc1Cn1cc(C(=O)c2cccs2)c2ccccc21	NR1D1 modulator 25.0 | NR1D1 mod conf inactive
CN1C(=O)/C(=C\c2ccc(N3CCCCC3)o2)C(=O)NC1=S	NR1D1 modulator 109.9 | NR1D1 mod conf 132.5 | RORg DNA counter inactive
C/C(=N\N1CCN(C)CC1)c1c(O)[nH]c(=O)[nH]c1=O	sPLA2-III inh 19.6 | sPLA2 confirm inactive | BODIPY interf inactive
CCOc1ccc(N2C(=O)NC(=O)/C(=C\c3ccc(N4CCCCC4)o3)C2=O)cc1	NR1D1 modulator 28.9 | NR1D1 mod conf 32.8
COc1cccc(NC2=NCCS2)c1	none (no result: bovine MsrA act)
O=C1CCCN1C(=O)c1cncc(Br)c1	none
O=[N+]([O-])c1ccc(O)c([N+](=O)[O-])c1	none
CN(C)c1ccccc1	none
NC1C[C@H]1c1ccccc1 (some centres not stated)	none (no result: bovine MsrA act, sPLA2-III inh, ARFGAP1 inhibitor, MsrA inh, ASAP1 inh)
CC(C)C(C(=O)NC(C)(C)C)N1C(=O)CN=C(c2ccccc2)c2ccccc21 (configuration not stated)	none (no result: bovine MsrA act, ARFGAP1 inhibitor, MsrA inh, ASAP1 inh)
O=c1[nH]c(O)c(/C=C2/C=CC(c3cc(Cl)ccc3Cl)=N2)c(=O)[nH]1	sPLA2-III inh 19.8 | sPLA2 confirm inactive | BODIPY interf inactive
CCOc1cc(C)cc2oc(=O)c3c(c12)CCCC3	NR1D1 modulator 27.1 | NR1D1 mod conf inactive
O=C(/C=C/c1c[nH]c2ccccc12)c1c(O)n(CCc2ccccc2)c(=O)[nH]c1=O	NR1D1 modulator 38.8 | NR1D1 mod conf inactive
CN1/C(=C\C=C2C(=O)NC(=O)NC2=O)C(C)(C)c2ccccc21	NR1D1 modulator 19.7 | NR1D1 mod conf inactive
CN1C(=O)C(=Cc2ccc(N3CCOCC3)o2)C(=O)N(C)C1=S	NR1D1 modulator 39.0 | NR1D1 mod conf 44.2 | RORg DNA counter inactive
COc1ccc(CCn2c(O)c(C=Nc3ccc(F)cc3)c(=O)[nH]c2=O)cc1OC	NR1D1 modulator 130.3 | NR1D1 mod conf 69.1 | RORg DNA counter inactive
COC(=O)c1cccc(N=Cc2c(O)n(Cc3ccc(F)cc3)c(=O)[nH]c2=O)c1	NR1D1 modulator 615.7 | NR1D1 mod conf 21.6
c1ccc(CNC2CCCCCCC2)cc1 (tested in a mixture with another compound)	none
COC(=O)C1=C(c2ccc(F)cc2F)C[C@@H]2CC[C@H]1N2C(=O)NCCCOC(C)C	NR1D1 modulator 19.4 | NR1D1 mod conf inactive
CCCCn1c(=O)c(C(=O)Nc2ncccc2C)c(O)c2ccccc21	sPLA2-III inh 19.8 | sPLA2 confirm inactive | BODIPY interf inactive
CCCCN1CCN(C(=O)COc2cc(=O)n(C)c3ccccc23)CC1	none (no result: bovine MsrA act, ARFGAP1 inhibitor, MsrA inh, ASAP1 inh)
CC(NC(=O)OC1CC2CCC1(C)C2(C)C)P(=O)(Oc1ccccc1)Oc1ccccc1 (configuration not stated)	none (no result: bovine MsrA act, ARFGAP1 inhibitor, MsrA inh, ASAP1 inh)

Source: PubChem BioAssay
